Results taken from article PMC7065716 (International Journal of Nanomedicine, 2020).
“And” between values parts separate entries of the source, which are not always exact repeats. Equal entries are not always repeated. Structures can show the parent of a compound that is named as a salt. Each block holds one molecule with its values, some of them ahead of it.

Key:
In vitro DH release = format: physicochemical; conditions: dialysis bag, pH 5.5, 37 °C
Outline: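 Formulation or free drug solution (3 mg drug equivalent) held in a cellophane dialysis bag (MWCO 12,000) wrapped on a cylinder. Bag placed in 30 mL PBS, pH 5.5, at 37 ± 0.5 °C, stirred 50 rpm. 3 mL sampled at 1, 2, 3, 5, 6, 7 and 8 h and replaced. UV read at 292 nm. Run in triplicate, mean ± SD, cumulative % released.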

Ex vivo skin permeation = format: in vitro ADME, rat
Outline: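 Franz cell, 5.0 cm2 permeation area, 100 mL distilled-water receiver. Shaved rat skin mounted stratum corneum up. Donor: vesicle formulation equivalent to 3 mg drug, or drug solution as control. Run at 37 ± 2 °C, 100 rpm, 24 h, sampling at 1–24 h with medium replaced. UV read at 292. Lag time from x-intercept of the linear portion of the cumulative µg/cm2-versus-time plot; Jss (µg/cm2/h) and Kp (cm/h) calculated.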

[1] = Pharmacokinetic analysis in rats; format: in vivo; conditions: Wister albino, rat, plasma, 10 mg/kg
Outline: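 Rats (200–250 g, six per group) fasted 10 h, then dosed 10 mg/kg by oral gavage or as 1 g gel on 4 cm2 shaved dorsum. Retro-orbital blood (0.5 mL, heparinized) taken 0.25–24 h; plasma stored −20°C. Plasma spiked with internal standard, extracted with tert-butyl methyl ether, reconstituted in acetonitrile:0.1% formic acid (80:20), analysed by LC-MS/MS on C18. Non-compartmental analysis; AUC by trapezoidal rule.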

[2] = system: anti-cyclic citrullinated peptide antibody (anti-CCP); assay: CFA-induced RA in rats: serum anti-CCP; format: in vivo, female Wister albino rats; conditions: treated day 13-27, serum day 28
Outline: (§1)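 Arthritis induced as three 0.4 mL subcutaneous plantar CFA injections (days 1, 4, 7); treatments given days 13–27 as topical gel 1 g/day on 4 cm2 shaved dorsum or oral 10 mg/kg/day. Eight rats per group. Day 28, 24 h after last dose, retro-orbital blood under diethyl ether; serum separated at 3000 rpm for 30 min, stored −20°C, assayed by ELISA kit. One-way ANOVA with Tukey test.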

[3] = system: cartilage oligomeric matrix protein (COMP); assay: CFA-induced RA in rats: serum COMP; format: in vivo, female Wister albino rats; conditions: treated day 13-27, serum day 28
Outline: as §1

IL-6 = assay: CFA-induced RA in rats: serum IL-6; format: in vivo, female Wister albino rats; conditions: treated day 13-27, serum day 28, listed as oral DH
Outline: as §1

CFA-induced RA in rats [4] = assay: CFA-induced RA in rats: radiographic analysis; format: in vivo, female Wister albino rats; conditions: day 28
CFA-induced RA in rats [5] = assay: CFA-induced RA in rats: histopathology of knee joints, spleen and liver; format: in vivo, female Wister albino rats; conditions: H&E
Outline: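 CFA (0.4 mL) injected subcutaneously into hind-limb plantar surface on days 1, 4 and 7 in female rats, 180–200 g, 8 per group. From day 13 to 27: topical gel 1 g/day on 4 cm2 shaved dorsum, oral 10 mg/kg/day, or reference oral drug 0.1 mg/kg/day. On day 28, under pentobarbitone 50 mg/kg i.p., three knee joints per group plus spleen and liver fixed in 10% formalin saline for 24 h, H&E-stained and read by pathologist.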

[6] = cited from earlier work

DH released in the first 3 h (In vitro DH release): approximately 95%
Papp (Ex vivo skin permeation; rat): 0.944 ×10⁻⁶ cm/s
Lag Time (Ex vivo skin permeation; rat skin, Franz cell): 91.10 ± 20.67 min
Y5: Q24, cumulative amount permeated/unit area in 24 h (Ex vivo skin permeation; rat skin, Franz cell, 37 °C, 24 h): 135.6±17.0 µg/cm2
Jss (drug flux, steady state) (Ex vivo skin permeation; rat skin, Franz cell, listed as DH solution): 5.6±0.7 µg/cm2.h and 5.65± 0.71 µg/cm2.h
AUC(0-inf) ([1]; oral): 734 ng·h/mL
Cmax ([1]; oral): 198 ng/mL
AUC(0-inf) ([1]; po): 734 ± 51.1 ng·h/mL
AUC(0-t) ([1]; po): 701 ± 25.8 ng·h/mL
Cmax ([1]; po): 198 ± 16.4 ng/mL
MRT ([1]; po): 5.74 ± 1.56 h
Tmax ([1]; po): 1.5 ± 0.06 h
half-life ([1]; po): 5.46 ± 2.87 h
Structure (SMILES): CN(C)[C@@H](CCOc1cccc2ccccc12)c1ccccc1 [DH, Dapoxetine hydrochloride]
Anti-CCP (serum) [2]: 4.64 ± 0.15^a, b, c, d, e ng/mL
COMP (serum) [3]: 70.30 ± 5.73^a, b, c, d, e pg/mL
IL-6 (serum) (IL-6): no significant effect
radiographic findings (CFA-induced RA in rats [4]): significant and comparable inhibition of soft tissues swelling
knee joint histopathology (CFA-induced RA in rats [5]): rough cerrated articular surface
liver histopathology (CFA-induced RA in rats [5]): marked congestion of central veins
spleen histopathology (CFA-induced RA in rats [5]): marked activation in the macrophage in the white pulb
elimination half-life [6]: 1.31 h

Structure (SMILES): CN(Cc1cnc2nc(N)nc(N)c2n1)c1ccc(C(=O)N[C@@H](CCC(=O)O)C(=O)O)cc1 [MTX, methotrexate]
Anti-CCP (serum) [2]: 4.00 ± 0.03^a, b, c ng/mL
radiographic findings (CFA-induced RA in rats [4]): almost normal soft tissue with disappearance of inflammatory signs
